The source made the active and inactive calls. No cut-off for these calls is given here.
Legend:
[1] = target: Adenosine receptor A2a (Homo sapiens, UniProt P29274); assay: Displacement of [3H]CGS21680 from human recombinant adenosine A2A receptor expressed in HEK293 cells after 60 mins by scintillation counting; type: cell-based
[2] = Colloidal aggregation at 10 uM by dynamic light scattering assay; type: physicochemical
Summary of the method: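 Compounds diluted from concentrated DMSO stocks into filtered 50 mM KPi, pH 7.0; particle formation checked by dynamic light scattering with 826.6 nm laser at 100% power, detector angle 90°.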

[3] = target: T1, Adenosine receptor A3 (Homo sapiens) (UniProt P0DMS8); assay: Displacement of [125I]I-AB-MECA from human recombinant adenosine A3 receptor expressed in CHO cells at 20 uM after 60 mins by gamma counting
T1 sequence (whole entry): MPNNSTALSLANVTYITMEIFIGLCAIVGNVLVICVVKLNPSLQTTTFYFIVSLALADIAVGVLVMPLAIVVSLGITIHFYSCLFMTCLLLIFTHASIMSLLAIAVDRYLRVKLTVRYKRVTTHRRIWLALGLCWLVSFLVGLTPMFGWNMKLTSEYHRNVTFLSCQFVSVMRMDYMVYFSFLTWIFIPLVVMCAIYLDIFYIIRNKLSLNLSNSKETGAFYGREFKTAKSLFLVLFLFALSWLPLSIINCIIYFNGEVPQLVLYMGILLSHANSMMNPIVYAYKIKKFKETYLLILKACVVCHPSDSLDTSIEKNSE

[4] = target: T2, Adenosine receptor A1 (Homo sapiens) (UniProt P30542); assay: Displacement of [3H]R-PIA from human recombinant adenosine A1 receptor expressed in CHO cells at 20 uM after 60 mins by scintillation counting; type: cell-based
T2 sequence (whole entry): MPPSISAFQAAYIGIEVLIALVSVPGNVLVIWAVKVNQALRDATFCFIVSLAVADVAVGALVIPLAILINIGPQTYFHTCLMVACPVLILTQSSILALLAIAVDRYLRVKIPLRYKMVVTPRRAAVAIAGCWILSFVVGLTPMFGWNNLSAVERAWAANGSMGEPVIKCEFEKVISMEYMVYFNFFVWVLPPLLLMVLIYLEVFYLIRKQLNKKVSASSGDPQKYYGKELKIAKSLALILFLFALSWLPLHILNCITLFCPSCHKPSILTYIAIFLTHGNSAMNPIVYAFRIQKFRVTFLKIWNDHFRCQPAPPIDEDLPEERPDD

[5] = target: Cruzipain (Trypanosoma cruzi) (UniProt P25779); assay: Inhibition of Trypanosoma cruzi cruzain at 10 uM preincubated for 5 mins before substrate addition by spectrophotometry; settings: in the assay text read “spectrofluorimetry” for “spectrophotometry”
Summary of the method: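 Enzyme (0.8 nM) preincubated with compound 5 min in 100 mM sodium acetate pH 5.5, 5 mM DTT, with and without 0.1% Triton X-100; started with Z-FR-AMC (2.5 μM final, enzyme 0.4 nM final), 0.5% DMSO; fluorescence ex 355/em 460 nm over 5 min; duplicates, DMSO controls.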

[6] = species on record: Homo sapiens; assay: Selectivity ratio of Ki for human recombinant adenosine A1 receptor to KI for human recombinant adenosine A2A receptor
[7] = species on record: Homo sapiens; assay: Selectivity ratio of Ki for human recombinant adenosine A3 receptor to KI for human recombinant adenosine A2A receptor
[8] = Inhibition of beta-lactamase AmpC preincubated for 5 mins before substrate addition by spectrophotometry
Summary of the method: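 In 50 mM potassium phosphate pH 7.0, 1 nM enzyme incubated 5 min with compound at 10 μM (0.1% DMSO); CENTA added to 92 μM final; absorbance at 405 nm followed for 5 min; duplicates with DMSO controls.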

Sequence of Adenosine receptor A2a (P29274 whole entry): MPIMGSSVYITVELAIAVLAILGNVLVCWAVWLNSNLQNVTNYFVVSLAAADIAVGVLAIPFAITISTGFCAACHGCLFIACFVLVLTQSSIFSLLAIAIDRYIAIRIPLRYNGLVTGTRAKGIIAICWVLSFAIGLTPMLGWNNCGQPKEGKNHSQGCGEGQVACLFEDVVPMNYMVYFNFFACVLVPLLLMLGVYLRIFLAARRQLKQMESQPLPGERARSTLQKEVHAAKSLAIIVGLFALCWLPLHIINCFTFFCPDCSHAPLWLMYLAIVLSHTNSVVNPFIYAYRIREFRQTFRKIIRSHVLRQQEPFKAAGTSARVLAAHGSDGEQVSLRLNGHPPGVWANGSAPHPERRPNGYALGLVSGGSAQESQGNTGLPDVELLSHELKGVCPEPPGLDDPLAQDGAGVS
Sequence of Cruzipain (Trypanosoma cruzi) (P25779 123-467 limits assumed): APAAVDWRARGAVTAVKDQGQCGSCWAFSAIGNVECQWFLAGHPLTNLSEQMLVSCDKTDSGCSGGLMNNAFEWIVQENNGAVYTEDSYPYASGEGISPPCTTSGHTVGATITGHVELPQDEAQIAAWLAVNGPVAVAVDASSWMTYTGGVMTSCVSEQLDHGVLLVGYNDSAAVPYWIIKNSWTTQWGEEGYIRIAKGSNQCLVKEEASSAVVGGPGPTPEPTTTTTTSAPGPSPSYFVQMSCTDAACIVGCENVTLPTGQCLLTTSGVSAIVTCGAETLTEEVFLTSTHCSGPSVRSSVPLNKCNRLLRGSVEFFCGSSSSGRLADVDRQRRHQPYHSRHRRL

| Compound | Ki [1] | Activity [2] | Activity [3] | Activity [4] | Activity [5] | Ratio Ki [6] | Ratio Ki [7] | inhibition [8] |
| --- | --- | --- | --- | --- | --- | --- | --- | --- |
| NC(=NCCc1c[nH]c2ccccc12)Nc1ncccn1 | 5900 nM |  |  |  |  |  |  |  |
| COc1ccc(-c2cc(=O)[nH]c(Nc3ccccc3)n2)cc1OC | 3600 nM |  | 37% | 4% |  |  |  |  |
| Cc1cccc(O[C@H](C)C(=O)Nc2nnc(-c3ccccc3)[nH]2)c1 |  | Not Active |  |  |  |  |  |  |
| Cc1cccc(Nc2nc3c([nH]2)c(=O)n(C)c(=O)n3C)c1 | 1200 nM |  | 17% | 6% |  |  |  |  |
| Cc1cc(C)nc(NC(=N)NCCc2c[nH]c3ccc(F)cc23)n1 |  |  | 18% | 25% | Active | 50 | 50 | inactive |
| Cc1cc(C)nc(NC(=N)NCCc2ccsc2)n1 |  |  | 21% | 3% |  |  |  |  |
| Cc1cccc(O[C@H](C)C(=O)Nc2nc(-c3ccccc3)n[nH]2)c1 |  |  |  |  | inactive |  |  | inactive |

Results, then the compound that gave them:

| Ki [1] | Activity [2] | Activity [3] | Activity [4] | Activity [5] | Ratio Ki [6] | Ratio Ki [7] | inhibition [8] | Compound |
| --- | --- | --- | --- | --- | --- | --- | --- | --- |
| 200 nM | Active |  |  |  |  |  |  | Cc1cc(C)nc(NC(N)=NCCc2c[nH]c3ccc(F)cc23)n1 |
| 1300 nM | Not Active | 15% | 12% | inactive |  |  |  | Cc1ccc2nc(Nc3nc(C)cc(C)n3)[nH]c2c1 |
| 8800 nM |  | 8% | 15% |  |  |  |  | CNc1ccccc1C(=O)/N=C(\N)Nc1nc(C)c2ccccc2n1 |
| 400 nM |  | 16% | 19% |  |  |  |  | Cc1cc(C)nc(NC(=N)NCCc2c[nH]c3ccccc23)n1 |
| 600 nM |  | 20% | 5% |  |  |  |  | COc1ccc2c(CCNC(=N)Nc3nc(C)cc(C)n3)c[nH]c2c1 |
| 2700 nM | Not Active | 28% | 5% | inactive |  |  |  | COc1ccc2c(c1)oc1c(-c3ccncc3)c(C#N)c(N)c(C#N)c12 |
| 400 nM |  |  |  |  |  |  |  | Cc1cc(C)nc(NC(N)=NCCc2ccsc2)n1 |
| 900 nM |  | 9% | 10% |  |  |  |  | COc1ccc(CCNC(=N)Nc2nc(C)cc(C)n2)cc1 |
|  |  | 8% | 4% |  |  |  |  | N=C(NCCc1c[nH]c2ccccc12)Nc1ncccn1 |

Reference: ChEMBL document CHEMBL1157745, “Structure-based discovery of A2A adenosine receptor ligands” (J Med Chem, 2010)
